Like-named read-outs stand apart in the source and are kept apart here.

Assay [1] deals with T1, homomeric human CNGA3 channels (Homo sapiens, UniProt Q16281).
T1 sequence (Q16281 1-694): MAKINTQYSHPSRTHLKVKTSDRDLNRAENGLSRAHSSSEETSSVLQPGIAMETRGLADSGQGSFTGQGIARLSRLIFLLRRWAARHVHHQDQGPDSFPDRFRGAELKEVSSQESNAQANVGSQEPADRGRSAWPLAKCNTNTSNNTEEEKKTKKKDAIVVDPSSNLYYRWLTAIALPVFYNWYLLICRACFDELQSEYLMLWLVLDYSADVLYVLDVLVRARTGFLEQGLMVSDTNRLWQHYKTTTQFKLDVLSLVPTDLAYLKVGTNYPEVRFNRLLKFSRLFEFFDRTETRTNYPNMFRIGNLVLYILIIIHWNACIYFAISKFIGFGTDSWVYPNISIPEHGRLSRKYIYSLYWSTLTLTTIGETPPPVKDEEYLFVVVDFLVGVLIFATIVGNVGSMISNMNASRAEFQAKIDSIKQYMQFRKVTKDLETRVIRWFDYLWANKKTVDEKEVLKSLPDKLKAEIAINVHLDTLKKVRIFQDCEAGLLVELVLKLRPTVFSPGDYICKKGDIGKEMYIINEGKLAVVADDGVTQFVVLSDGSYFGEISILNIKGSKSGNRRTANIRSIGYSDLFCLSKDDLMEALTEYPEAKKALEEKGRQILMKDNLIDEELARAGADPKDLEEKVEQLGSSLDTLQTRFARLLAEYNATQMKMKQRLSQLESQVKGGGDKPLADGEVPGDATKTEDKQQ
The assay is classed as biochemical. To be noted: for IMAX cAMP (Hill fit): normalized to maximum cGMP current; for EC50: read-out: K1/2 cGMP (Hill fit); for gating effect (increase in cGMP apparent affinity) compared with MMP9: within 40 min of exposure, MMP2 10 nM, trypsin 10 nM, collagenase 100 nM.

The target in assay [2] is heteromeric CNGA1 + CNGB1 channels (UniProt Q00194+Q14028). The assay is classed as biochemical, bovine CNGA1, human CNGB1. To be noted: for EC50: read-out: K1/2 cGMP (Hill fit).
Chain of heteromeric CNGA1 + CNGB1 channels (Q14028 whole entry, one chain of several): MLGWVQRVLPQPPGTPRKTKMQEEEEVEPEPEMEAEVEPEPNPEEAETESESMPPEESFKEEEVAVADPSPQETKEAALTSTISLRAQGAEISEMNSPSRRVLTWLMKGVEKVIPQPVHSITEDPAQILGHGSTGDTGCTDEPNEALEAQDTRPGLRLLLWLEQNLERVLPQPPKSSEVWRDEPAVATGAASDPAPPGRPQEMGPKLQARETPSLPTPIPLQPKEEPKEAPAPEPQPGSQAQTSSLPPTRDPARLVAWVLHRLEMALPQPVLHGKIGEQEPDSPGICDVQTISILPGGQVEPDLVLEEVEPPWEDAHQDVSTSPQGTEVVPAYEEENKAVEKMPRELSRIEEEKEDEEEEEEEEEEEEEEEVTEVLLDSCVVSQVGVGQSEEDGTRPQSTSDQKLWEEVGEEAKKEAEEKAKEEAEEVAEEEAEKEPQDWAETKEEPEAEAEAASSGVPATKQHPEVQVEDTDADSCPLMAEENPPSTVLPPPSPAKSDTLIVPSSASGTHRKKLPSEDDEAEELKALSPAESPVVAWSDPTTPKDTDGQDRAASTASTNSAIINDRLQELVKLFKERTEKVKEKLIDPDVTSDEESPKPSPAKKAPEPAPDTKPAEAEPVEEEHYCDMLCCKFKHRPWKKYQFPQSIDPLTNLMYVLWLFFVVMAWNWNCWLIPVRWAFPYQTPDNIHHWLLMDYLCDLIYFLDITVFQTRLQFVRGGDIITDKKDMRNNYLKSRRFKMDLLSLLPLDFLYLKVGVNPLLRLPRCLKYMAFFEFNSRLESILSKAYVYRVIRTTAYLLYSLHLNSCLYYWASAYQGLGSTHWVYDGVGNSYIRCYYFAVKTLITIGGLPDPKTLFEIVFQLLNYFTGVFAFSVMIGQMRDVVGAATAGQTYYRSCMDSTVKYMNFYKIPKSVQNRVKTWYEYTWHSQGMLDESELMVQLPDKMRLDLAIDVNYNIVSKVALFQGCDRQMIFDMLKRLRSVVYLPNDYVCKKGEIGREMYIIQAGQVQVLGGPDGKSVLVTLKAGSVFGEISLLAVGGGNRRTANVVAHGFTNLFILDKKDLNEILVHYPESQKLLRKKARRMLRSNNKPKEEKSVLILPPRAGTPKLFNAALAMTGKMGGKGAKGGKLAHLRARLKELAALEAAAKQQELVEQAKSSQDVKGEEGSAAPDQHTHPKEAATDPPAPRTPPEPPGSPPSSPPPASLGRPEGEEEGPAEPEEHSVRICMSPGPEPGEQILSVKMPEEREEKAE
Assay [3] has as its target native rod photoreceptor CNG channels. As to the kind of experiment: Inside-out patches excised from Xenopus rod outer segments. The assay is classed as biochemical, Xenopus laevis. The procedure, abridged: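 Retinas dissected from Xenopus laevis into frog Ringer's (pH 7.6), and rod outer segments freed by gentle agitation. Inside-out patches (pipettes 3–6 MΩ) at 20–23°C, with 130 mM NaCl, 0.2 mM EDTA, 3 mM HEPES (pH 7.2) solutions.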

In assay [4] the target is T2, heteromeric CNGA3 + CNGB3 channels (Homo sapiens, UniProt Q16281+Q9NQW8).
T2 sequence (Q16281 1-694): T1 sequence (Q16281 1-694)
T2 sequence (Q9NQW8 1-809): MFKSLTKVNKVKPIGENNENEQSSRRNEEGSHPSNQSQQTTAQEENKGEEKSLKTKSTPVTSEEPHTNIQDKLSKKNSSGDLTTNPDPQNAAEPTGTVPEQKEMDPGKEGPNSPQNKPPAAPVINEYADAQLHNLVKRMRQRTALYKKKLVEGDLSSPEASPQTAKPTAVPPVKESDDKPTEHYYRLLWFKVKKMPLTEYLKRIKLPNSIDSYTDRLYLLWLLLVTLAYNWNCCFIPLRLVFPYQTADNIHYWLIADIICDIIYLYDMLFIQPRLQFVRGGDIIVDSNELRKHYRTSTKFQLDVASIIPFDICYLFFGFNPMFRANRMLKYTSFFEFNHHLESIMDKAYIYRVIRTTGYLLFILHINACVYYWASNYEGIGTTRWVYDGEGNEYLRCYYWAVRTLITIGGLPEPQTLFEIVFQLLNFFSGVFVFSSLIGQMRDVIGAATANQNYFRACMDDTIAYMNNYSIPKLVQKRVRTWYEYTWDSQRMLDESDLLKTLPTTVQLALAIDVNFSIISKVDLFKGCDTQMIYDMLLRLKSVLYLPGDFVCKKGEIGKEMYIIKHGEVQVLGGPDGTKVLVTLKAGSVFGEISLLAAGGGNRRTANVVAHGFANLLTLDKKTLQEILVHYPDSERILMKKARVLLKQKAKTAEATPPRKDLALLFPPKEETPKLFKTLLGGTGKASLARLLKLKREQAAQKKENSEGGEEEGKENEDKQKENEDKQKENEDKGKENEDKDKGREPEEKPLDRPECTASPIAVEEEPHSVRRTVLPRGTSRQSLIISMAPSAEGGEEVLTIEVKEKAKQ
The assay is classed as biochemical.

A further assay deals with T3, homomeric CNGA1 channels (Bos taurus, UniProt Q00194).
T3 sequence (Q00194 1-690): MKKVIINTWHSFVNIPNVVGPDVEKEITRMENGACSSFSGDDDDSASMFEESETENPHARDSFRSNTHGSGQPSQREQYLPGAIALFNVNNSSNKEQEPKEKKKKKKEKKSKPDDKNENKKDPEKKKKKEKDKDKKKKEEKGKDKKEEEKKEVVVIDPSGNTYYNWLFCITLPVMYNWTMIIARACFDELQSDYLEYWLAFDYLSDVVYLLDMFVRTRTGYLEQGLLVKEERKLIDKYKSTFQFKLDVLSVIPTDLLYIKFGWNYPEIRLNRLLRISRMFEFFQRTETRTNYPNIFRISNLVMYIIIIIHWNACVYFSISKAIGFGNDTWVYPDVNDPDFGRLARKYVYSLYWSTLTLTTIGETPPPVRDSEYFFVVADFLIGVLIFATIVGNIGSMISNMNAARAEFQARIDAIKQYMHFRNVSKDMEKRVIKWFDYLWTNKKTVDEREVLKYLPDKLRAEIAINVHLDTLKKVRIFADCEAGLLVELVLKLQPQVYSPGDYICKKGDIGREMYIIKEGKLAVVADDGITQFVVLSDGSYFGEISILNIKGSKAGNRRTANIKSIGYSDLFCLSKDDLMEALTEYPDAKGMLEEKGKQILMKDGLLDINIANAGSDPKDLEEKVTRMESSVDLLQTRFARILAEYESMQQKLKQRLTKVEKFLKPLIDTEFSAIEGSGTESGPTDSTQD
As to the kind of experiment: Inside-out patch-clamp of oocyte patches expressing rod homomeric CNGA1 channels. The assay is classed as biochemical, bovine. (In patch-clamp work, channel activity is measured electrically.)

The mark [5] stands for this setting: representative control patch, t0 (Fig 1F).
The mark [6] stands for this setting: representative control patch, t80 (Fig 1F).
[7] abbreviates: representative control patch, t0 (Fig 9C).
Setting [8] is: representative control patch, t40 (Fig 9C).
The mark [9] stands for this setting: representative control patch, t40 (Fig 4B).
[10] abbreviates: representative control patch, t60 (Fig 1B).

Consider `Nc1ncnc2c1ncn2[C@@H]1O[C@@H]2COP(=O)(O)O[C@H]2[C@H]1O` [cAMP, cyclic adenosine monophosphate], for which the “efficacy of cAMP, IcAMP/IMAX” value in assay [1] (control patches, 60 min, n = 6) was 0.15 ± 0.05. Further, in assay [1] (setting [5]), the “nH cAMP (Hill fit)” value turned out to be 1.1 and the “IMAX cAMP (Hill fit)” value stood at 0.29. Further, in assay [1] (setting [6]), the “nH cAMP (Hill fit)” value came to 1.0 and the “IMAX cAMP (Hill fit)” value amounted to 0.14.

For `Nc1nc2c(ncn2[C@@H]2O[C@@H]3COP(=O)(O)O[C@H]3[C@H]2O)c(=O)[nH]1` [cGMP, cyclic guanosine monophosphate], the “equilibrium constant for the allosteric transition (L)” value is given as 20 in assay [2] (A1+B1 control, cGMP, 40 min post excision (Fig 10B)); 180 in assay [1] (A3 control, cGMP, 80 min post excision, allosteric model fit (Fig 10A)); 40 on homomeric CNGA1 channels (A1 control, cGMP, 40 min post excision (Fig 10B)). The EC50 in assay [2] (setting [7]) was found to be 59.4 µM; in assay [2] (setting [8]), 55.6 µM; in assay [3] (read-out: K1/2 cGMP (Hill fit), representative control patch, t0 (Fig 11A)), 19.3 µM; in assay [3] (read-out: K1/2 cGMP (Hill fit), representative control patch, t25 (Fig 11A)) it was 28.1 µM; in assay [3] (read-out: initial K1/2 cGMP, native CNG channels, initial value), 23.5 ± 2.1 µM; in assay [4] (read-out: K1/2,GMP, time-matched control, 80 min, n = 4-6) it was 16.4 µM. Besides, the EC50 in assay [4] (read-out: K1/2 cGMP (Hill fit), representative control patch, t0 (Fig 8A)) is 15.7 µM; in assay [4] (read-out: K1/2 cGMP (Hill fit), representative control patch, t80 (Fig 8A)), 16.5 µM; in assay [1] (setting [9]), 8 µM; in assay [1] (setting [10]), 10.3 µM. Also, the “nH cGMP (Hill fit)” value in assay [2] (setting [7]) worked out at 2.3; in assay [2] (setting [8]), 2.4; in assay [3] (representative control patch, t0 (Fig 11A)), 2.6; in assay [3] (representative control patch, t25 (Fig 11A)), 2.6; in assay [4] (representative control patch, t0 (Fig 8A)) it was 2.1; in assay [4] (representative control patch, t80 (Fig 8A)), 1.9. Moreover, the “nH cGMP (Hill fit)” value in assay [1] (representative control patch, t0 (Fig 1B)) is 2.9; in assay [1] (setting [9]), 2.3; in assay [1] (setting [10]), 2.1; on homomeric CNGA1 channels (representative control patch, t0 (Fig 9A)), 2.2; on homomeric CNGA1 channels (representative control patch, t40 (Fig 9A)), 2.2. Also, the “IMAX cGMP (Hill fit)” value was determined as 1.0 in assay [2] (representative control patch, t0 (Fig 9C), normalized to maximum t0 cGMP current); 1.0 in assay [4] (representative control patch, t0 (Fig 8A), normalized to maximum t0 cGMP current); 1.0 in assay [1] (representative control patch, t0 (Fig 1B), normalized to maximum t0 cGMP current); 1.0 on homomeric CNGA1 channels (representative control patch, t0 (Fig 9A), normalized to maximum t0 cGMP current). Besides, in assay [4] (control, 80 min, n = 4-6), the “2 μM cGMP current, I2μM/IMAX” value amounted to 0.03 ± 0.006. For the same molecule, the “Hill slope nH, cGMP” value in assay [1] (control patches, 60 min, n = 6) was found to be 2.2 ± 0.2.

Consider `CCCCNc1ccc(C(=O)OCCN(C)C)cc1` [tetracaine], for which the “effect on the increased persistent current after MMP9” value in assay [4] (data not shown) is reported as “inhibited”.

For the molecule collagenase, the “gating effect (increase in cGMP apparent affinity) compared with MMP9” value in assay [1] was “failed to produce similar gating effects”.

B1: trypsin: extracellular serine protease, Trypsin-EDTA (Gibco, 25200) (protein, UniProt P00761 9-231, looked up)
Trypsin: IVGGYTCAANSIPYQVSLNSGSHFCGGSLINSQWVVSAAHCYKSRIQVRLGEHNIDVLEGNEQFINAAKIITHPNFNGNTLDNDIMLIKLSSPATLNSRVATVSLPRSCAAAGTECLISGWGNTKSSGSSYPSLLQCLKAPVLSDSSCKSSYPGQITGNMICVGFLEGGKDSCQGDSGGPVVCNGQLQGIVSWGYGCAQKNKPGVYTKVCNYVNWIQQTIAAN
modifications: EDTA
Regarding B1, the “gating effect (increase in cGMP apparent affinity) compared with MMP9” value in assay [1] is given as “failed to produce similar gating effects”.

B2: MMP2: active human recombinant MMP2 (Calbiochem, PF023), closely related gelatinase/metalloproteinase (protein, UniProt P08253 110-660, looked up)
72 kDa type IV collagenase: YNFFPRKPKWDKNQITYRIIGYTPDLDPETVDDAFARAFQVWSDVTPLRFSRIHDGEADIMINFGRWEHGDGYPFDGKDGLLAHAFAPGTGVGGDSHFDDDELWTLGEGQVVRVKYGNADGEYCKFPFLFNGKEYNSCTDTGRSDGFLWCSTTYNFEKDGKYGFCPHEALFTMGGNAEGQPCKFPFRFQGTSYDSCTTEGRTDGYRWCGTTEDYDRDKKYGFCPETAMSTVGGNSEGAPCVFPFTFLGNKYESCTSAGRSDGKMWCATTANYDDDRKWGFCPDQGYSLFLVAAHEFGHAMGLEHSQDPGALMAPIYTYTKNFRLSQDDIKGIQELYGASPDIDLGTGPTPTLGPVTPEICKQDIVFDGIAQIRGEIFFFKDRFIWRTVTPRDKPMGPLLVATFWPELPEKIDAVYEAPQEEKAVFFAGNEYWIYSASTLERGYPKPLTSLGLPPDVQRVDAAFNWSKNKKTYIFAGDKFWRYNEVKKKMDPGFPKLIADAWNAIPDNLDAVVDLQGGGHSYFFKGAYYLKLENQSLKSVKFGSIKSDWLGC
As to B2, the “gating effect (increase in cGMP apparent affinity) compared with MMP9” value in assay [1] was “indistinguishable from the effect produced by MMP9”.

The record behind these values is paper PMC3431585 (Channels, 2012).
